Data as given in ChEMBL document CHEMBL5724801, “EUbOPEN Chemogenomics Library - Multiplex” (2024).
Values joined by “and” are separate entries in the source; they are usually repeats but may differ in a detail not shown here. Identical values can stand only once.

The molecules below were run on Fibroblast (assay: Multiplex assay against human fibroblast). Settings: 12 h, 1 µM, compound concentration 1 uM.
Assay type: toxicity, cell-based
Method in brief: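 Phenotypes for tubulin, mitochondrial mass and membrane permeability are expressed as per cents of healthy-nucleus cells. Cells were stained live at seeding with Hoechst33342, BioTracker Green Microtubule Cytoskeleton Dye, MitoTracker Red and Annexin V Alexa Fluor 680, then imaged after compound addition on a CQ1 microscope at 37°C and 5% CO2. Machine-learning gating in CellPathfinder separated Hoechst high-intensity objects from normal cells, divided normal cells by nuclear state (healthy, pyknosed, fragmented) and divided pyknosed cells into mitotic or apoptotic.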

Structure (SMILES) | Population Fragmented Nuclei (%) | Population Healthy Nuclei (%) | Population Hoechst High Intensity Objects (%) | Population Membrane Permeable-Phenotype (%) | Population Mitochondria Different-Phenotype (%) | Population Mitotic Cells (%) | Population Normal (%) | Population Pyknosed Nuclei (%) | Population Tubulin-Different-Phenotype (%) | Total Cell Count
CNc1nc(NCc2ncccn2)c2c(-c3ccc4ncccc4c3)c[nH]c2n1 | 13.9% and 7.14% | 54.01% and 75.6% | 0% | 2.97% and 3.94% | 7.92% and 10.24% | 95% and 75.86% | 100% | 32.09% and 17.26% | 11.88% and 22.83% | 187 and 168
Br.CS(=O)(=O)Nc1c(O)ccc2c1CCCC2C1=NCCN1 (configuration not stated) | – | 76% and 47% | 1% and 8% | 0% and 7% | 5% and 8% | 82% and 68% | 98% and 91% | 14% and 19% | 20% and 38% | 167 and 192
COc1ccccc1N1CCN(C[C@@H](C(=O)NC(C)(C)C)c2ccccc2)CC1.Cl.Cl | 12% and 25% | 70% and 43% | 2% and 5% | 0% | 8% and 4% | 56% and 60% | 97% and 94% | 16% and 30% | 37% and 43% | 141 and 155
O=c1ccc2ccc(OCCCCN3CCN(c4cccc5sccc45)CC3)cc2[nH]1 [BREXPIPRAZOLE] | 17% and 33% | 62% and 44% | 2% and 5% | 0% and 2% | 5% and 15% | 44% and 51% | 97% and 94% | 20% and 21% | 41% and 73% | 126 and 169

Same assay, conditions: 12 h, 1 µM, compound concentration 1 uM

Structure (SMILES) | Population Apoptotic (%)
Br.CS(=O)(=O)Nc1c(O)ccc2c1CCCC2C1=NCCN1 (configuration not stated) | 17% and 31%
COc1ccccc1N1CCN(C[C@@H](C(=O)NC(C)(C)C)c2ccccc2)CC1.Cl.Cl | 43% and 40%
O=c1ccc2ccc(OCCCCN3CCN(c4cccc5sccc45)CC3)cc2[nH]1 [BREXPIPRAZOLE] | 56% and 48%

Same assay, conditions: 12 h, 10 µM, compound concentration 10 uM

Structure (SMILES) | Population Apoptotic (%) | Population Fragmented Nuclei (%) | Population Healthy Nuclei (%) | Population Hoechst High Intensity Objects (%) | Population Membrane Permeable-Phenotype (%) | Population Mitochondria Different-Phenotype (%) | Population Mitotic Cells (%) | Population Normal (%) | Population Pyknosed Nuclei (%) | Population Tubulin-Different-Phenotype (%)
CNc1nc(NCc2ncccn2)c2c(-c3ccc4ncccc4c3)c[nH]c2n1 | 15.15% and 23.33% | 8.7% and 4.55% | 70.81% and 81.82% | 0% | 15.79% and 10% | 16.67% and 13.89% | 84.85% and 76.67% | 100% | 20.5% and 13.64% | 33.33% and 51.67%
Br.CS(=O)(=O)Nc1c(O)ccc2c1CCCC2C1=NCCN1 (configuration not stated) | 38% and 33% | 20% and 38% | 47% and 45% | 6% and 0% | – | 7% and 5% | 61% and 66% | 93% and 99% | 31% and 16% | 21% and 43%
COc1ccccc1N1CCN(C[C@@H](C(=O)NC(C)(C)C)c2ccccc2)CC1.Cl.Cl | 50% and 48% | 20% and 32% | 59% and 42% | 5% | 1% and 6% | 20% and 12% | 50% and 51% | 94% | 20% and 24% | 66% and 70%
O=c1ccc2ccc(OCCCCN3CCN(c4cccc5sccc45)CC3)cc2[nH]1 [BREXPIPRAZOLE] | 68% and 45% | 16% and 30% | 64% and 49% | 1% and 11% | 0% and 2% | 39% and 25% | 31% and 54% | 98% and 88% | 19% and 20% | 83% and 81%

Same assay, conditions: 12 h, 10 µM, compound concentration 10 uM

Structure (SMILES) | Total Cell Count
CNc1nc(NCc2ncccn2)c2c(-c3ccc4ncccc4c3)c[nH]c2n1 | 161 and 220
Br.CS(=O)(=O)Nc1c(O)ccc2c1CCCC2C1=NCCN1 (configuration not stated) | 148 and 129
COc1ccccc1N1CCN(C[C@@H](C(=O)NC(C)(C)C)c2ccccc2)CC1.Cl.Cl | 134 and 116
O=c1ccc2ccc(OCCCCN3CCN(c4cccc5sccc45)CC3)cc2[nH]1 [BREXPIPRAZOLE] | 203 and 243

Same assay, conditions: 24 h, 1 µM, compound concentration 1 uM

Structure (SMILES) | Population Fragmented Nuclei (%) | Population Healthy Nuclei (%) | Population Hoechst High Intensity Objects (%) | Population Membrane Permeable-Phenotype (%) | Population Mitochondria Different-Phenotype (%) | Population Mitotic Cells (%) | Population Normal (%) | Population Pyknosed Nuclei (%) | Population Tubulin-Different-Phenotype (%) | Total Cell Count
CNc1nc(NCc2ncccn2)c2c(-c3ccc4ncccc4c3)c[nH]c2n1 | 11.26% and 5.29% | 65.37% and 85.29% | 0% | 1.99% and 6.21% | 3.31% and 4.83% | 98.15% and 87.5% | 100% | 23.38% and 9.41% | 12.58% and 11.72% | 231 and 170
Br.CS(=O)(=O)Nc1c(O)ccc2c1CCCC2C1=NCCN1 (configuration not stated) | 12% and 25% | 77% and 60% | 1% and 7% | 0% and 2% | 3% and 7% | 43% and 66% | 98% and 92% | 10% and 14% | 16% and 41% | 159 and 180
COc1ccccc1N1CCN(C[C@@H](C(=O)NC(C)(C)C)c2ccccc2)CC1.Cl.Cl | 12% and 24% | 73% and 55% | 2% and 3% | 0% and 8% | – | 50% | 97% and 96% | 14% and 19% | 32% and 50% | 143 and 151
O=c1ccc2ccc(OCCCCN3CCN(c4cccc5sccc45)CC3)cc2[nH]1 [BREXPIPRAZOLE] | 17% and 32% | 69% and 52% | 1% and 3% | 0% and 2% | 8% and 14% | 43% and 66% | 98% and 96% | 13% and 14% | 43% and 76% | 122 and 173

Same assay, conditions: 24 h, 1 µM, compound concentration 1 uM

Structure (SMILES) | Population Apoptotic (%)
Br.CS(=O)(=O)Nc1c(O)ccc2c1CCCC2C1=NCCN1 (configuration not stated) | 56% and 33%
COc1ccccc1N1CCN(C[C@@H](C(=O)NC(C)(C)C)c2ccccc2)CC1.Cl.Cl | 50%
O=c1ccc2ccc(OCCCCN3CCN(c4cccc5sccc45)CC3)cc2[nH]1 [BREXPIPRAZOLE] | 56% and 33%

Same assay, conditions: 24 h, 10 µM, compound concentration 10 uM

Structure (SMILES) | Population Apoptotic (%) | Population Fragmented Nuclei (%) | Population Healthy Nuclei (%) | Population Hoechst High Intensity Objects (%) | Population Membrane Permeable-Phenotype (%) | Population Mitochondria Different-Phenotype (%) | Population Mitotic Cells (%) | Population Normal (%) | Population Pyknosed Nuclei (%) | Population Tubulin-Different-Phenotype (%)
CNc1nc(NCc2ncccn2)c2c(-c3ccc4ncccc4c3)c[nH]c2n1 | 23.08% and 26.09% | 8.06% and 4.98% | 77.96% and 84.62% | 0% | 2.76% and 4.28% | 11.72% and 12.83% | 76.92% and 73.91% | 100% | 13.98% and 10.41% | 37.24% and 52.41%
Br.CS(=O)(=O)Nc1c(O)ccc2c1CCCC2C1=NCCN1 (configuration not stated) | 48% and 41% | 16% and 41% | 60% and 44% | 3% and 0% | 0% and 10% | 2% and 10% | 51% and 58% | 96% and 99% | 23% and 13% | 24% and 41%
COc1ccccc1N1CCN(C[C@@H](C(=O)NC(C)(C)C)c2ccccc2)CC1.Cl.Cl | 83% and 40% | 19% and 39% | 65% and 41% | 8% and 3% | 0% and 8% | – | – | 91% and 96% | 14% and 19% | 63% and 76%
O=c1ccc2ccc(OCCCCN3CCN(c4cccc5sccc45)CC3)cc2[nH]1 [BREXPIPRAZOLE] | 58% and 65% | 13% and 30% | 54% and 40% | 13% and 19% | 0% | 63% and 34% | 41% and 34% | 86% and 80% | 31% and 28% | 85% and 71%

Same assay, conditions: 24 h, 10 µM, compound concentration 10 uM

Structure (SMILES) | Total Cell Count
CNc1nc(NCc2ncccn2)c2c(-c3ccc4ncccc4c3)c[nH]c2n1 | 186 and 221
Br.CS(=O)(=O)Nc1c(O)ccc2c1CCCC2C1=NCCN1 (configuration not stated) | 148 and 130
COc1ccccc1N1CCN(C[C@@H](C(=O)NC(C)(C)C)c2ccccc2)CC1.Cl.Cl | 132 and 116
O=c1ccc2ccc(OCCCCN3CCN(c4cccc5sccc45)CC3)cc2[nH]1 [BREXPIPRAZOLE] | 218 and 239

Same assay, conditions: 48 h, 1 µM, compound concentration 1 uM

Structure (SMILES) | Population Apoptotic (%) | Population Fragmented Nuclei (%) | Population Healthy Nuclei (%) | Population Hoechst High Intensity Objects (%) | Population Membrane Permeable-Phenotype (%) | Population Mitochondria Different-Phenotype (%) | Population Mitotic Cells (%) | Population Normal (%) | Population Pyknosed Nuclei (%) | Total Cell Count
CNc1nc(NCc2ncccn2)c2c(-c3ccc4ncccc4c3)c[nH]c2n1 | 11.76% and 6.67% | 8.43% and 2.79% | 85.06% and 88.83% | 0% | 1.35% and 4.4% | 11.26% and 5.66% | 88.24% and 93.33% | 100% | 6.51% and 8.38% | 261 and 179
Br.CS(=O)(=O)Nc1c(O)ccc2c1CCCC2C1=NCCN1 (configuration not stated) | 57% and 38% | 14% and 26% | 76% and 61% | 4% and 5% | 4% and 0% | 3% and 9% | 42% and 61% | 95% and 94% | 8% and 12% | 167 and 177
COc1ccccc1N1CCN(C[C@@H](C(=O)NC(C)(C)C)c2ccccc2)CC1.Cl.Cl | 84% and 60% | 18% and 31% | 71% and 52% | 5% | 1% and 5% | 12% and 5% | 15% and 40% | 94% | 10% and 15% | 138 and 171
O=c1ccc2ccc(OCCCCN3CCN(c4cccc5sccc45)CC3)cc2[nH]1 [BREXPIPRAZOLE] | 62% and 60% | 24% and 42% | 62% and 51% | 4% | 0% and 1% | 10% and 9% | 37% and 40% | 95% | 12% and 5% | 133 and 175

Same assay, conditions: 48 h, 1 µM, compound concentration 1 uM

Structure (SMILES) | Population Tubulin-Different-Phenotype (%)
Br.CS(=O)(=O)Nc1c(O)ccc2c1CCCC2C1=NCCN1 (configuration not stated) | 24% and 41%
COc1ccccc1N1CCN(C[C@@H](C(=O)NC(C)(C)C)c2ccccc2)CC1.Cl.Cl | 34% and 56%
O=c1ccc2ccc(OCCCCN3CCN(c4cccc5sccc45)CC3)cc2[nH]1 [BREXPIPRAZOLE] | 52% and 67%

Same assay, conditions: 48 h, 10 µM, compound concentration 10 uM

Structure (SMILES) | Population Apoptotic (%) | Population Fragmented Nuclei (%) | Population Healthy Nuclei (%) | Population Hoechst High Intensity Objects (%) | Population Membrane Permeable-Phenotype (%) | Population Mitotic Cells (%) | Population Normal (%) | Population Pyknosed Nuclei (%) | Population Tubulin-Different-Phenotype (%) | Total Cell Count
CNc1nc(NCc2ncccn2)c2c(-c3ccc4ncccc4c3)c[nH]c2n1 | 23.08% and 42.86% | 11.86% and 6.28% | 81.44% and 90.58% | 0% | 5.06% and 7.92% | 76.92% and 57.14% | 100% | 6.7% and 3.14% | 18.35% and 54.46% | 194 and 223
Br.CS(=O)(=O)Nc1c(O)ccc2c1CCCC2C1=NCCN1 (configuration not stated) | 61% and 33% | 22% and 48% | 61% and 44% | 6% and 1% | 1% and 3% | 38% and 66% | 93% and 98% | 15% and 7% | 21% and 45% | 145 and 127
COc1ccccc1N1CCN(C[C@@H](C(=O)NC(C)(C)C)c2ccccc2)CC1.Cl.Cl | 84% and 44% | 18% and 50% | 63% and 41% | – | 0% and 8% | – | 85% and 96% | 18% and 7% | 65% and 67% | 122
O=c1ccc2ccc(OCCCCN3CCN(c4cccc5sccc45)CC3)cc2[nH]1 [BREXPIPRAZOLE] | 62% and 44% | 18% and 30% | 50% and 43% | 34% | 0% | 37% and 55% | 65% | 31% and 26% | 88% and 55% | 208 and 317

Same assay, conditions: 48 h, 10 µM, compound concentration 10 uM

Structure (SMILES) | Population Mitochondria Different-Phenotype (%)
Br.CS(=O)(=O)Nc1c(O)ccc2c1CCCC2C1=NCCN1 (configuration not stated) | 2% and 9%
O=c1ccc2ccc(OCCCCN3CCN(c4cccc5sccc45)CC3)cc2[nH]1 [BREXPIPRAZOLE] | 60% and 20%
